Activity calls are given as the source filed them. The rule behind the calls is not given here.
Assays:
HOP-62 = experiment: Anticancer activity against human HOP62 cells after 48 hrs by MTT assay; assay type: functional; settings: HOP-62, 48 h
HL-60 [1] = experiment: Induction of apoptosis in human HL60 cells assessed as cell shrinkage at 1 uM after 24 hrs; assay type: functional, cell-based
How it was run: (§1)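 HL-60 cells were exposed to 1 μM for 24 h. Apoptotic morphology, scored as cell shrinkage and apoptotic bodies, was examined by microscopy at 200×.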

IGROV-1 = experiment: Anticancer activity against human IGROV1 cells after 48 hrs by MTT assay; assay type: functional; settings: IGROV-1, 48 h
HL-60(TB) = experiment: Anticancer activity against human HL-60(TB) cells after 48 hrs by MTT assay; assay type: functional; settings: HL-60, 48 h
HL-60 [2] = experiment: Cell cycle arrest in human HL60 assessed as cell accumulation in Sub-G1 phase at 1 uM after 24 hrs by propidium iodide staining-based flow cytometric analysis; assay type: functional
How it was run: (§2)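 HL-60 cells were preincubated for 3 h with or without the pan-caspase inhibitor z-VAD-fmk, then co-exposed to compound at 1 μM for 24 h. Cells were washed in PBS and fixed overnight in ice-cold 70% ethanol at −20 °C. They were stained for 30 min in the dark with propidium iodide 4 μg/mL, 0.1 mg/ml RNase and 1% Triton X-100. DNA content was read on a FACScan flow cytometer.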

Malme-3M = experiment: Anticancer activity against human MALME-3M cells after 48 hrs by MTT assay; assay type: functional
SK-MEL-28 = experiment: Anticancer activity against human SK-MEL-28 cells after 48 hrs by MTT assay; assay type: functional; settings: SK-MEL-28, 48 h
A498 = experiment: Anticancer activity against human A498 cells after 48 hrs by MTT assay; assay type: functional; settings: A498, 48 h
HL-60 [3] = experiment: Cell cycle arrest in human HL60 assessed as cell accumulation in G2/M phase at 1 uM after 24 hrs by propidium iodide staining-based flow cytometric analysis; assay type: functional; how it was run: as §2
HCT-15 = experiment: Anticancer activity against human HCT15 cells after 48 hrs by MTT assay; assay type: functional; settings: HCT-15, 48 h
786-0 = experiment: Anticancer activity against human 786-0 cells after 48 hrs by MTT assay; assay type: functional; settings: 786-0, 48 h
HL-60 [4] = experiment: Cell cycle arrest in human HL60 assessed as cell accumulation in S phase at 1 uM after 24 hrs by propidium iodide staining-based flow cytometric analysis; assay type: functional; how it was run: as §2
RXF 393 = experiment: Anticancer activity against human RXF393 cells after 48 hrs by MTT assay; assay type: functional; settings: RXF 393, 48 h
SF-268 = experiment: Anticancer activity against human SF268 cells after 48 hrs by MTT assay; assay type: functional; settings: SF-268, 48 h
HL-60 [5] = experiment: Induction of cell cycle arrest at G2/M phase in human HL60 cells assessed as decrease in CDK1 protein expression after 24 hrs by Western blot analysis; assay type: functional, cell-based
How it was run: (§3)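 HL-60 cells at 2 × 10⁵/mL were exposed to the indicated concentrations for 24 h, washed in PBS and lysed for total protein. Immunoblots used HRP-linked secondary antibodies with ECL detection. Cyclin B1, CDK1, caspase-3 (17 kDa active form) and PARP (85 kDa fragment) were quantified and normalised to β-actin.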

NCI-H460 = experiment: Anticancer activity against human NCI-H460 cells after 48 hrs by MTT assay; assay type: functional; settings: NCI-H460, 48 h
NCI-H226 = experiment: Anticancer activity against human NCI-H226 cells after 48 hrs by MTT assay; assay type: functional; settings: NCI-H226, 48 h
T47D = experiment: Anticancer activity against human T47D cells after 48 hrs by MTT assay; assay type: functional
CAKI-1 = experiment: Anticancer activity against human Caki1 cells after 48 hrs by MTT assay; assay type: functional; settings: CAKI-1, 48 h
K562 = experiment: Anticancer activity against human K562 cells after 48 hrs by MTT assay; assay type: functional; settings: K562, 48 h
NCI-H522 = experiment: Anticancer activity against human NCI-H522 cells after 48 hrs by MTT assay; assay type: functional; settings: NCI-H522, 48 h
KM12 = experiment: Anticancer activity against human KM12 cells after 48 hrs by MTT assay; assay type: functional; settings: KM12, 48 h
SK-OV-3 = experiment: Anticancer activity against human SKOV3 cells after 48 hrs by MTT assay; assay type: functional; settings: SK-OV-3, 48 h
LOX IMVI = experiment: Anticancer activity against human LOXIMVI cells after 48 hrs by MTT assay; assay type: functional
SNB-19 = experiment: Anticancer activity against human SNB19 cells after 48 hrs by MTT assay; assay type: functional; settings: SNB-19, 48 h
COLO 205 = experiment: Anticancer activity against human COLO205 cells after 48 hrs by MTT assay; assay type: functional; settings: COLO 205, 48 h
MCF7 = experiment: Anticancer activity against human MCF7 cells after 48 hrs by MTT assay; assay type: functional; settings: MCF7, 48 h
HL-60 [6] = experiment: Cell cycle arrest in human HL60 assessed as cell accumulation in G0/G1 phase at 1 uM after 24 hrs by propidium iodide staining-based flow cytometric analysis; assay type: functional; how it was run: as §2
HL-60 [7] = experiment: Induction of cell cycle arrest at G2/M phase in human HL60 cells assessed as decrease in cyclin B1 expression at 0.1 to 1.0 uM after 24 hrs by Western blot analysis; assay type: functional, cell-based; how it was run: as §3
HL-60 [8] = experiment: Induction of apoptosis in human HL60 cells assessed as formation of apoptotic bodies at 1 uM after 24 hrs; assay type: functional, cell-based; how it was run: as §1
MDA-MB-435 = experiment: Anticancer activity against human MDA-MB-435 cells after 48 hrs by MTT assay; assay type: functional; settings: MDA-MB-435, 48 h
[9] = read-out: pLC50 (the source's name) (converted)

For `Cc1ccc(-c2cc(=O)c3cc4c(cc3[nH]2)OCO4)[se]1`, the GI50 (HOP-62) was 562 nM, the CC50 (HOP-62; [9]) was > 100000 nM and the TGI (HOP-62; read-out: pTGI) was > 100000 nM. The Activity (HL-60 [1]) was “Active”, the GI50 (IGROV-1) was 145 nM and the CC50 (IGROV-1; [9]) was > 100000 nM. For the same compound, the TGI (IGROV-1; read-out: pTGI (converted)) was 457 nM, the GI50 (HL-60(TB)) was 204 nM and the CC50 (HL-60(TB); [9]) was 933 nM. It also gave a TGI (HL-60(TB); read-out: pTGI (converted)) of 437 nM, an Activity (HL-60 [2]) of 21% and a GI50 (Malme-3M) of 427 nM. For the same compound, the CC50 (Malme-3M; [9]) was > 100000 nM, the TGI (Malme-3M; read-out: pTGI) was > 100000 nM and the GI50 (SK-MEL-28) was 794 nM. The CC50 (SK-MEL-28; [9]) was > 100000 nM, the TGI (SK-MEL-28; read-out: pTGI) was > 100000 nM and the GI50 (A498) was 372 nM. For the same compound, the CC50 (A498; [9]) was > 100000 nM, the TGI (A498; read-out: pTGI) was > 100000 nM and the Activity (HL-60 [3]) was 44.3%. The GI50 (HCT-15) was 339 nM, the CC50 (HCT-15; [9]) was > 100000 nM and the TGI (HCT-15; read-out: pTGI) was > 100000 nM. For the same compound, the GI50 (786-0) was 427 nM, the CC50 (786-0; [9]) was > 100000 nM and the TGI (786-0; read-out: pTGI) was > 100000 nM. For the same compound, the Activity (HL-60 [4]) was 41.6%, the GI50 (RXF 393) was 229 nM and the CC50 (RXF 393; [9]) was > 100000 nM. For the same compound, the TGI (RXF 393; read-out: pTGI (converted)) was 589 nM, the GI50 (SF-268) was 513 nM and the CC50 (SF-268; [9]) was > 100000 nM. For the same compound, the TGI (SF-268; read-out: pTGI) was > 100000 nM, the Activity (HL-60 [5]) was “Dose-dependent effect” and the GI50 (NCI-H460) was 331 nM. The CC50 (NCI-H460; [9]) was > 100000 nM, the TGI (NCI-H460; read-out: pTGI) was > 100000 nM and the GI50 (NCI-H226) was 389 nM. The CC50 (NCI-H226; [9]) was > 100000 nM, the TGI (NCI-H226; read-out: pTGI) was > 100000 nM and the GI50 (T47D) was 871 nM. The CC50 (T47D; [9]) was > 100000 nM, the TGI (T47D; read-out: pTGI) was > 100000 nM and the GI50 (CAKI-1) was 1820 nM. The CC50 (CAKI-1; [9]) was > 100000 nM, the TGI (CAKI-1; read-out: pTGI) was > 100000 nM and the GI50 (K562) was 282 nM. For the same compound, the CC50 (K562; [9]) was > 100000 nM, the TGI (K562; read-out: pTGI) was > 100000 nM and the GI50 (NCI-H522) was 288 nM. The CC50 (NCI-H522; [9]) was > 100000 nM, the TGI (NCI-H522; read-out: pTGI (converted)) was 537 nM and the GI50 (KM12) was 263 nM. The CC50 (KM12; [9]) was > 100000 nM, the TGI (KM12; read-out: pTGI) was > 100000 nM and the GI50 (SK-OV-3) was 347 nM. For the same compound, the CC50 (SK-OV-3; [9]) was > 100000 nM, the TGI (SK-OV-3; read-out: pTGI) was > 100000 nM and the GI50 (LOX IMVI) was 646 nM. The CC50 (LOX IMVI; [9]) was > 100000 nM, the TGI (LOX IMVI; read-out: pTGI) was > 100000 nM and the GI50 (SNB-19) was 389 nM. The CC50 (SNB-19; [9]) was > 100000 nM, the TGI (SNB-19; read-out: pTGI) was > 100000 nM and the GI50 (COLO 205) was 2630 nM. The CC50 (COLO 205; [9]) was > 100000 nM, the TGI (COLO 205; read-out: pTGI) was > 100000 nM and the GI50 (MCF7) was 324 nM. The CC50 (MCF7; [9]) was > 100000 nM, the TGI (MCF7; read-out: pTGI) was > 100000 nM and the Activity (HL-60 [6]) was 14.3%. The Activity (HL-60 [7]) was “Active”, the Activity (HL-60 [8]) was “Active” and the GI50 (MDA-MB-435) was 52.5 nM. The CC50 (MDA-MB-435; [9]) was > 100000 nM and the TGI (MDA-MB-435; read-out: pTGI (converted)) was 427 nM.
